# Legend:
# [1] = biological target: T1, UDP-glucuronosyltransferase 1A3 (Homo sapiens, UniProt P35503); experiment: Drug metabolism assessed as Vmax/Km ratio for human UGT1A3-mediated T-5224 hydroxyl O-glucuronide formation per mg protein after 10 to 60 mins in presence of UDP-glucuronic acid by HPLC method; assay type: ADME; settings: recombinant enzyme
# T1 sequence (P35503 whole entry): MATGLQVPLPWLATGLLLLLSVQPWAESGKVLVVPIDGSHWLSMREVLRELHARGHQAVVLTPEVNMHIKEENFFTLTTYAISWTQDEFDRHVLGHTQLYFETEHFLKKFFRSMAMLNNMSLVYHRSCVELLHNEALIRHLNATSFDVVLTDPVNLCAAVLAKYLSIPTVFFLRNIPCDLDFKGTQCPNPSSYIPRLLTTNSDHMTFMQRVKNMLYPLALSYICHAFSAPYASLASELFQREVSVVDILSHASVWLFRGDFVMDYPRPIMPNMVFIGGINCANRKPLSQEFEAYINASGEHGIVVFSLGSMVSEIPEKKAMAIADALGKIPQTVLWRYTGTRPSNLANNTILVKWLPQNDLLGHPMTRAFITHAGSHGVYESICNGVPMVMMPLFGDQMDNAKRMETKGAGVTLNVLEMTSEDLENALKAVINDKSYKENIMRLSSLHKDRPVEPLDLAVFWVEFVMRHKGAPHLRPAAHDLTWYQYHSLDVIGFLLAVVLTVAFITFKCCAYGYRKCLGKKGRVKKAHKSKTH
# Method in brief: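 Kinetics used recombinant UGT1A1, 1A3 or 1A8 (0.1 mg protein/mL) with T-5224 at 1–50 μM, 2 mM UDPGA and 60 min at 37°C, in triplicate. G2/G3 were measured by HPLC at 290 nm and fitted to a substrate-inhibition model (Vmax, Km, Ksi). UGT content was quantified by immunoblot, and kcat = Vmax/E0 was derived from it.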
# Liver microsome [2] = experiment: Drug metabolism in human liver microsomes assessed as T-5224 hydroxyl O-glucuronide formation per mg protein after 10 to 60 mins by HPLC method; assay type: ADME
# Method in brief: (§1)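 Pooled liver (0.5 mg protein/mL) or intestinal (0.25 mg protein/mL) microsomes in 50 mM Tris-HCl pH 7.5, 8 mM MgCl2, alamethicin, 2% DMSO. T-5224 at 1–50 μM, 5 min preincubation at 37°C, started with 2 mM UDPGA. Incubated 10 min, or 20 min for intestinal microsomes at 1–5 μM. Acetonitrile stop, glucuronides by HPLC at 290 nm. Triplicates fitted to a substrate-inhibition model.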
# Liver microsome [3] = experiment: Drug metabolism in human liver microsomes assessed as T-5224 hydroxyl O-glucuronide formation after 10 to 60 mins by HPLC method; assay type: ADME; method in brief: as §1
# [4] = Drug metabolism in human intestinal microsomes assessed as Vmax/Km ratio for T-5224 hydroxyl O-glucuronide formation per mg protein after 10 to 60 mins by HPLC method; assay type: ADME, Intestine, Microsome
# Method in brief: (§2)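 Pooled liver microsomes (0.5 mg/mL) were incubated 10 min. Pooled intestinal microsomes (0.25 mg/mL) ran 10 min at T-5224 10–50 μM and 20 min at 1–5 μM. Buffer was 50 mM Tris-HCl pH 7.5 with 8 mM MgCl2, alamethicin and 2 mM UDPGA, at 37°C, in triplicate. Glucuronides G2/G3 were read by HPLC at 290 nm and fitted for Vmax/Km.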
# [5] = biological target: T1, UDP-glucuronosyltransferase 1A3; experiment: Substrate inhibition of human UGT1A3-mediated T-5224 acyl O-glucuronide formation after 10 to 60 mins in presence of UDP-glucuronic acid by HPLC method; assay type: ADME
# Method in brief: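 Recombinant human UGT1A1, UGT1A3 or UGT1A8 from baculovirus-infected insect cells (0.1 mg protein/mL) in 50 mM Tris-HCl pH 7.5, 8 mM MgCl2, alamethicin, 2% DMSO. T-5224 at 1–50 μM with 2 mM UDPGA for 60 min at 37°C. HPLC with UV at 290 nm. Triplicates fitted to a substrate-inhibition model. kcat uses UGT content quantified by immunoblot against recombinant UGT1A1/UGT2B4 standards.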
# Liver microsome [6] = experiment: Drug metabolism in pooled human liver microsomes assessed as T-5224 hydroxyl O-glucuronide formation in presence of UDPGA by LC-MS/MS method; assay type: ADME
# Liver microsome [7] = experiment: Drug metabolism in human liver microsomes assessed as T-5224 acyl O-glucuronide formation per mg protein after 10 to 60 mins by HPLC method; assay type: ADME; method in brief: as §2
# [8] = Drug metabolism in pooled human intestinal microsomes assessed as T-5224 acyl O-glucuronide formation at 10 uM after 10 mins by HPLC method; assay type: ADME, Intestine, Microsome
# Method in brief: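 T-5224 at 10 μM incubated for 10 min at 37°C with UDPGA (2 mM) in pooled liver (0.5 mg protein/mL) or intestinal (0.25 mg protein/mL) microsomes. Buffer was 50 mM Tris-HCl pH 7.5 with 8 mM MgCl2 and alamethicin, after 5 min preincubation. Stopped with acetonitrile; glucuronides quantified by HPLC at 290 nm.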
# Cytochrome P450 2C8 = biological target: T2, Cytochrome P450 2C8 (Homo sapiens, UniProt P10632); experiment: Drug metabolism assessed as human CYP2C8-mediated metabolite formation at 2 uM after 30 mins by HPLC method; assay type: ADME; settings: recombinant enzyme, 0.5 h
# T2 sequence (P10632 whole entry): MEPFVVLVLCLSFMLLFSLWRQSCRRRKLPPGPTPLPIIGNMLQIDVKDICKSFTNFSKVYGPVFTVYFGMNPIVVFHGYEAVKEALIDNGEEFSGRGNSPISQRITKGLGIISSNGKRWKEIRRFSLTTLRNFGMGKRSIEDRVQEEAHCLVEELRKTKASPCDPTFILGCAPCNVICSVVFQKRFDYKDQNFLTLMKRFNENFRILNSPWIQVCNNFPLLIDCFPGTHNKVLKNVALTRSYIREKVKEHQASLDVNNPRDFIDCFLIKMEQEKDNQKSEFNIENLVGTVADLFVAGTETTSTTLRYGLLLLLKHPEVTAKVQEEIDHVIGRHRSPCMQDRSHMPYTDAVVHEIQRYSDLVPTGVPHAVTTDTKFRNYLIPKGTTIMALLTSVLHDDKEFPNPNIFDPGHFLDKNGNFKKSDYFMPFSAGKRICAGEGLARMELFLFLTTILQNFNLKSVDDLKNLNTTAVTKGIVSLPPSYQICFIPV
# Method in brief: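 Each recombinant human P450 was used at 50 pmol/mL with an NADPH-generating system and 2 μM 14C-T-5224 (0.5% DMSO final). Buffer was 100 mM Tris-HCl pH 7.5, except 100 mM potassium phosphate pH 7.4 for CYP2A6 and CYP2C9*1. Incubation ran 30 min at 37°C and was stopped with acetonitrile/methanol. Radioactive metabolite peaks were detected by C18 HPLC.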
compound,measurement,setting,value
O=C(O)CCc1cc(C(=O)c2ccc(OC3CCCC3)cc2O)ccc1OCc1ccc2c(O)noc2c1,Vmax/Km,[1],47.5 µL/min
same,Vmax,Liver microsome [2],305 pmol/min
same,Km,Liver microsome [3],15.7 µM
same,Vmax/Km,[4],34.6 µL/min
same,Ki,[5],13.5 µM
same,Drug metabolism,Liver microsome [6],metabolite_detected
same,Vmax,Liver microsome [7],217 pmol/min
same,Drug metabolism,[8],metabolite_detected
same,Drug metabolism,Cytochrome P450 2C8,metabolite_not_detected

# Source: ChEMBL document CHEMBL3526015, “Metabolism of the c-Fos/activator protein-1 inhibitor T-5224 by multiple human UDP-glucuronosyltransferase isoforms” (Drug Metab Dispos, 2011)
